Experiment [1] is described as follows: inhibitors of TNFa-induced NFkB p65 translocation, primary screen, imaging, HUVEC, MLSMR starter and 10KST1 sets (AID 438).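 For inhibition: signal is the nuclear over cytoplasmic p65 intensity ratio per well.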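 Note: compound added about 3h40 before a 20 min TNFalpha stimulation.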 To be noted: HUVEC TNFa-induced p65 nuclear translocation; cell count: measured here: nuclei count (cytotoxicity indicator), at 2.08 µM; inhibition: at 2 µM, stronger effect = higher value, 0% TNFa-plus-vehicle, 100% no-TNFa wells.
Experiment [2] is described as follows: inhibitors of E-selectin induction by TNFa, primary screen, imaging, HUVEC, immunofluorescence, MLSMR starter and 10KST1 sets (AID 487;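 active = visually confirmed hit in the image check and inhibition above 20%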;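 for inhibition: signal is fraction of cell area covered by stained E-selectin grains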;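 for nuclei count: 100% = median nuclei count of all wells on the same plate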). As to conditions: HUVEC TNFalpha-induced E-selectin immunofluorescence imaging, at 2 µM; inhibition: stronger effect = higher value; nuclei count: measured here: cell number, toxicity.
The nature of experiment [3]: DUSP6 inhibitors restoring Erk phosphorylation by chemical complementation, primary imaging in DUSP6-transfected HeLa (AID 609;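 active = compounds giving at least 50% inhibition in the cell-based MKP-3 phosphatase rescue imaging test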;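 for inhibition: phospho-Erk level distribution per well compared with pooled transfected vehicle control wells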). To be noted: HeLa MKP-3 transfected, phospho-Erk imaging KS statistic, at 10 µM, cells stimulated with TPA for 15 min.
The target of experiment [4] is Dual specificity protein phosphatase 6 (Homo sapiens) (UniProt Q16828). The description is as above. To be noted: HeLa MKP-3 transfected, phospho-Erk imaging KS statistic; at 10 µM; stronger effect = higher value; cells stimulated with TPA for 15 min.
Experiment [5] concerns the target Voltage-gated potassium channel subunit beta-2 (Rattus norvegicus) (UniProt P62483). The experiment is described as follows: KvBeta enzyme negative modulators, primary screen, biochemical, NADPH fluorescence (AID 622;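 active = fluorescence slope higher than the sample average by over 3 SD, cut at about -0.22 in these data, passing the limit was not always enough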;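 note: slope of raw intensity against log time taken from 70 to 1610 s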). To be noted: recombinant KvBeta, 4-cyanobenzaldehyde reduction, at 10 µM, stronger effect = higher value.
For experiment [6] the target is unchanged. The experiment is described as follows: KvBeta positive modulators, primary screen, biochemical, NADPH fluorescence (AID 623;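 active = NADPH fluorescence slope more negative than the mean of all samples by about 3 SD, 99.7% confidence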;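 note: fluorescence intensity change per second fitted from 20 to 320 s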). To be noted: Recombinant KvBeta, NADPH fluorescence decrease slope, 10 min; at 10 µM; stronger effect = lower value.
The target of experiment [7] is Alpha-2C adrenergic receptor (Homo sapiens) (UniProt P18825). The experiment is described as follows: modulators of alpha2C/GIRK thallium flux, primary screen, cell-based, HEK293 alpha2C/GIRK1/2 (AID 624;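 active = fluorescence slope after compound addition differing from the mean of all screened samples at 99.7% confidence, in either direction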;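 note: slope of fluorescence ratio to pre-addition baseline per second over 15 to 24 s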). As to conditions: thallium flux BTC fluorescence, at 10 µM, actives lie on both sides.
Experiment [8] can be described thus: inhibitors of larval lipid processing in zebrafish, primary screen, whole organism, PED6 fluorescence, gall bladder and intestine (AID 686;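 active = a full or partial loss of lipid-probe fluorescence in the fish gall bladder, intestine or both, judged by eye; inactive = no fluorescence loss, or compound toxic to the fish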;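 note: larvae 5 to 7 days old with five fish per well; signal comes from phospholipase A2 cleavage of quenched PED6 carried via bile; overnight exposure to compound and PED6 before scoring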). As to conditions: Zebrafish larvae PED6 lipid processing, fluorescence scoring; screened at 20 µM (by protocol). The procedure, abridged:
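Doses: 20 µM single dose. Test system: live zebrafish larvae aged 5-7 days, whole organism. Quantity: five larvae per well. Measured by: By-eye fluorescence microscopy. Reagent: ingested quenched lipid PED6 at 100 nM. Read-out: visual per-well fluorescence inhibition score. Times: overnight exposure of larvae to compound plus PED6.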

Experiment [9] can be described thus: inhibitors of Chlamydomonas gravitaxis, primary screen, whole organism, Chlamydomonas reinhardtii, WT vs cilia-less mutant, absorbance, 96-well (AID 463189;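 active = inhibition at or above 50% relative to wild type and mutant plate controls; inactive = inhibition below 50%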;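 note: 0% = wild type cc124 cells in DMSO and 100% = ciliumless bld1 mutant cells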). To be noted: OD600 absorbance, 2 days, at 10 µM, stronger effect = higher value.
[10] abbreviates: measured here: cell density z-score.
Setting [11] is: measured here: nuclear c-Myc green intensity z-score.
Setting [12] is: measured here: nuclear pErk red intensity z-score, stronger effect = higher value.

The source made the active and inactive calls.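 Rule for the calls, unless noted: active = inhibition above 20% together with a positive visual image hit; inconclusive = visual image hit but inhibition not above 20%; inactive = no visual image hit.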

As usually defined, the inhibition is the change of the read-out against control, counted positive when it falls.

Dual specificity protein phosphatase 6 (Homo sapiens), sequence (Q16828 whole entry, looked up): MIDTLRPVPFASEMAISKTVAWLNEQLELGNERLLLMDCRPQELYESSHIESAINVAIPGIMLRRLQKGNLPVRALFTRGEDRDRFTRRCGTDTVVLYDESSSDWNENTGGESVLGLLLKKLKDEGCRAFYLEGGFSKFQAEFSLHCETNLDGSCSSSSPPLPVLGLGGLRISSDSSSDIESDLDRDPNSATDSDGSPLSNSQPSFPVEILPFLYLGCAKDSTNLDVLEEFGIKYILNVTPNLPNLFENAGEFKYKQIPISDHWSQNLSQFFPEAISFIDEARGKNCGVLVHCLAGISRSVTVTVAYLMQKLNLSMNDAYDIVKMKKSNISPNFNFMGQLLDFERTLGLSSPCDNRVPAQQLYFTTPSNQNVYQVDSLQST
Alpha-2C adrenergic receptor (Homo sapiens), sequence (P18825 whole entry, looked up): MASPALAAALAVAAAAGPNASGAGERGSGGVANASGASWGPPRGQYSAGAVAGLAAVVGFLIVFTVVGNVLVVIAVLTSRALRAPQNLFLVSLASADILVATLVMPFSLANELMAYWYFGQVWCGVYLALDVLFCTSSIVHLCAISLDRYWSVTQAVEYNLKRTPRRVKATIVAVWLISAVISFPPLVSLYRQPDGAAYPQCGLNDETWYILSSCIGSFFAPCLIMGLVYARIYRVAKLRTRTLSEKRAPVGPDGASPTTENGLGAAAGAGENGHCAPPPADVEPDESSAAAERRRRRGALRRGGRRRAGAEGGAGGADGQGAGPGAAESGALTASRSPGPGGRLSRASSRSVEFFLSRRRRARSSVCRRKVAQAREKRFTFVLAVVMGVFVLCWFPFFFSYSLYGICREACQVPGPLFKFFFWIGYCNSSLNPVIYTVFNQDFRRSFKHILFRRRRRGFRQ
Voltage-gated potassium channel subunit beta-2 (Rattus norvegicus), sequence (P62483 whole entry, looked up): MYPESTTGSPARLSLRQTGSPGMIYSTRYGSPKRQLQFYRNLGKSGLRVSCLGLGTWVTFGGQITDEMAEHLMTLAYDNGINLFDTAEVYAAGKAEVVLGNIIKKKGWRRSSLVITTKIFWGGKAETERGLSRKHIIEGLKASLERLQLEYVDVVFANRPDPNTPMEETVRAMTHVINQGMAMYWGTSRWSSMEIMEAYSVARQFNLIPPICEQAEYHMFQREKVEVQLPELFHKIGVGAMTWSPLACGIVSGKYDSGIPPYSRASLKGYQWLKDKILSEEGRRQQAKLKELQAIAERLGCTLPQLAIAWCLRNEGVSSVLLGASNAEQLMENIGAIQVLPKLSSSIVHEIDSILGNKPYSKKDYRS

Consider `Cc1cc(C)c(C#N)c(SCC(=O)NC2CC2)n1`, for which the cell count in [1] was determined as 646. Further, the inhibition in [1] is -7.6% (inactive); in experiment [2], -12% (inactive); in experiment [4], 2.92% (inactive); in [9], 0.954% (inactive). In [2], the nuclei count was 154%. Besides, the z-score is 2.42 in [3] (setting [10]), -0.939 in experiment [3] (setting [11]) and 0.0715 in [3] (setting [12]). Also, in [5], the fluorescence slope is -0.444 (inactive). Moreover, the NADPH fluorescence slope in experiment [6] was -5.6e-05 (inactive). Besides, the slope in experiment [7] is 0.00581 (inactive). In experiment [8], the outcome was inactive.
Turning to `COCCCn1c2nc3ccccc3nc2c2c(=O)n(CC3CCCO3)cnc21` (stereo unspecified), in experiment [1], the cell count is 561. The inhibition in experiment [1] is -24.2% (inactive); in experiment [2] it was -93.6% (inactive); in [4], 2.92% (inactive); in experiment [9], 9.15% (inactive). The compound further registered a nuclei count in experiment [2] of 148%. Also, the results for the z-score in [3] (setting [10]), in experiment [3] (setting [11]) and in experiment [3] (setting [12]) were 0.117, -0.113 and -0.0537, respectively. In addition, the fluorescence slope in experiment [5] is -0.368 (inactive). Moreover, the NADPH fluorescence slope in [6] is -1.9e-05 (inactive). In experiment [7], the slope was 0.00353 (inactive). Also, the outcome in experiment [8] was inactive.
With `Cn1c(OCc2ccco2)nc2c1c(=O)n(Cc1ccc(Cl)c(Cl)c1)c(=O)n2C`, the cell count in [1] came out at 642. For the same compound, the inhibition in [1] was -4.4% (inactive); in experiment [2], 12.6% (inactive); in [4] it was 0.671% (inactive); in experiment [9], -1.38% (inactive). The nuclei count in [2] is 136%. The figures for the z-score in [3] (setting [10]), in experiment [3] (setting [11]) and in [3] (setting [12]) were 1.05, 0.078 and -0.436, respectively. The fluorescence slope in experiment [5] is -0.521 (inactive). Also, the NADPH fluorescence slope in [6] is -4.1e-05 (inactive). Also, the slope in experiment [7] is 0.00511 (inactive). Moreover, in experiment [8], the outcome was inactive.
Turning to `CCOc1ccc2c(C)nc(NC3=NC(C)(C)C=C(C)N3)nc2c1`, the cell count in experiment [1] amounted to 641. The inhibition in experiment [1] was -3.1% (inactive); in [2] it was 46.4% (inactive); in experiment [4], -9.66% (inactive); in experiment [9] it was 19.3% (inactive). In experiment [2], this compound came in with a nuclei count of 158%. Moreover, the z-score in [3] (setting [10]) was -1.28; in [3] (setting [11]), 1.6; in [3] (setting [12]), 1.26. In addition, in [5], the fluorescence slope was -0.373 (inactive). In addition, the NADPH fluorescence slope in [6] was -4.2e-05 (inactive). Moreover, the slope in experiment [7] was 0.00624 (inactive). Also, the call in experiment [8] was inactive.
Regarding `CCc1cc2c(=O)c(-c3cscn3)coc2c(CN(C)C)c1O`, the cell count in experiment [1] amounted to 517. The inhibition in experiment [1] was -8.2% (inactive); in [2] it was -53.3% (inactive); in experiment [4], 1.9e-07% (inactive); in experiment [9], 15.7% (inactive). The compound further yielded a nuclei count in [2] of 86.5%. Besides, the z-score was 0.222 in [3] (setting [10]), -0.434 in experiment [3] (setting [11]) and 0.878 in experiment [3] (setting [12]). In experiment [5], the fluorescence slope is -0.0873 (inactive). In experiment [6], the NADPH fluorescence slope was -2.5e-06 (inactive). For the same compound, in experiment [7], the slope is 0.00409 (inactive). Moreover, in [8], the result was inactive.
Turning to `CCCSC1=C(C#N)C(c2ccc(OC)cc2)C2=C(CC(C)(C)CC2=O)N1` (stereo unspecified), the cell count in [1] was determined as 364. The inhibition in [1] is -8.4% (inactive); in experiment [2], -74.2% (inactive); in experiment [4], -4.59% (inactive); in experiment [9] it was 15.5% (inactive). For the same compound, the nuclei count in experiment [2] turned out to be 160%. Moreover, the figures for the z-score in [3] (setting [10]), in experiment [3] (setting [11]) and in [3] (setting [12]) were 1.35, -0.891 and 0.22, respectively. In experiment [5], the fluorescence slope was -0.439 (inactive). The NADPH fluorescence slope in experiment [6] was -0.000144 (inactive). Further, the slope in [7] was 0.00555 (inactive). For the same compound, the outcome in [8] was inactive.
As for `c1coc(-c2nnc3sc(Cc4cccs4)nn23)c1`, the cell count in experiment [1] worked out at 593. Besides, the inhibition in experiment [1] was -3.5% (inactive); in [2] it was 60.4% (inactive); in [4], -13.3% (inactive); in experiment [9], 5.83% (inactive). Besides, the nuclei count in [2] was 98.5%. Also, the results for the z-score in [3] (setting [10]), in experiment [3] (setting [11]) and in experiment [3] (setting [12]) were 0.488, -1.26 and -0.189, respectively. Besides, the fluorescence slope in experiment [5] is -0.5 (inactive). The NADPH fluorescence slope in experiment [6] was -4.8e-06 (inactive). Also, in experiment [7], the slope was 0.00451 (inactive). Moreover, the compound was called inactive in [8].
With `COc1ccc(C2CC(C(F)(F)F)n3ncc(C(=O)Nc4cccc(O)c4)c3N2)cc1OC` (stereo unspecified), the cell count in experiment [1] is 494. Also, the inhibition in experiment [1] is -6.1% (inactive); in experiment [2], -14.4% (inactive); in [4], 1.75% (inactive); in experiment [9], -4.48% (inactive). In addition, the nuclei count in experiment [2] turned out to be 119%. Also, the z-score in [3] (setting [10]) is -0.0495; in experiment [3] (setting [11]), 0.084; in experiment [3] (setting [12]), -0.887. The fluorescence slope in experiment [5] was -0.483 (inactive). Moreover, in [6], the NADPH fluorescence slope was -0.00017 (inactive). Moreover, the slope in experiment [7] was 0.0043 (inactive). The outcome in experiment [8] is “active; weak signal in gallbladder and intestine”.
`CCc1cccc(CC)c1N(COC)C(=O)Cn1nnc2ccccc21`: in [1], the cell count came to 369. Further, the inhibition is -11% (inactive) in [1], -230% (inactive) in [2], 20.8% (inactive) in experiment [4] and 23.5% (inactive) in [9]. The compound further had a nuclei count in experiment [2] of 180%. The figures for the z-score in [3] (setting [10]), in experiment [3] (setting [11]) and in experiment [3] (setting [12]) were 0.728, 0.454 and -0.0174, respectively. Moreover, the fluorescence slope in experiment [5] is -0.394 (inactive). In addition, in experiment [6], the NADPH fluorescence slope is -2.8e-05 (inactive). The slope in experiment [7] is 0.00431 (inactive). In addition, the compound was classed as inactive in experiment [8].
Consider `CC(C(=O)N1CCOCC1)N1C(=O)c2ccccc2C1=O` (stereo unspecified), for which, in [1], the cell count was determined as 306. Moreover, the inhibition in experiment [1] is -3% (inactive); in [2], -45.1% (inactive); in experiment [4] it was -8.76% (inactive); in [9], 15.3% (inactive). The nuclei count in [2] stood at 96%. Also, the z-score in [3] (setting [10]) is 1.24; in experiment [3] (setting [11]), -0.122; in experiment [3] (setting [12]), -1.67. Besides, in experiment [5], the fluorescence slope was -0.419 (inactive). Besides, the NADPH fluorescence slope in experiment [6] is 2.4e-06 (inactive). In addition, the slope in experiment [7] is 0.0049 (inactive). In experiment [8], the compound was classed as inactive.
As to `C=CCOC(=O)C(C#N)c1nc2ccccc2nc1N1CCC(C(=O)OCC)CC1` (stereo unspecified), the cell count in [1] came out at 486. In addition, the inhibition is -17.7% (inactive) in [1], -58.1% (inactive) in experiment [2], -6.06% (inactive) in experiment [4] and 13.6% (inactive) in experiment [9]. The compound further gave a nuclei count in experiment [2] of 138%. Moreover, the z-score is 0.17 in [3] (setting [10]), 0.218 in experiment [3] (setting [11]) and -0.151 in [3] (setting [12]). Further, the fluorescence slope in [5] was -0.471 (inactive). Further, in [6], the NADPH fluorescence slope is -6.3e-05 (inactive). The slope in experiment [7] is 0.00188 (inactive). Also, in experiment [8], the compound was classed as inactive.
Turning to `CCCC(=O)N1CCN(c2nc(CC(C)C)c3c(c2C#N)CCC3)CC1`, the cell count in experiment [1] is 529. Further, the inhibition in experiment [1] was -8.3% (inactive); in experiment [2], -117% (inactive); in experiment [4] it was -5.26% (inactive); in experiment [9], -3.24% (inactive). For the same compound, the nuclei count in [2] stood at 130%. Moreover, the figures for the z-score in [3] (setting [10]), in [3] (setting [11]) and in experiment [3] (setting [12]) were -0.247, 0.583 and 0.103, respectively. In addition, in [5], the fluorescence slope is -0.5 (inactive). Further, the NADPH fluorescence slope in [6] is -1.9e-05 (inactive). Also, the slope in experiment [7] was 0.00433 (inactive). The compound was classed as inactive in experiment [8].

(Values after PubChem BioAssay.)
